A selection: hits, their analogues and other compounds. The true share with any hit is near 3.2%.
Apaf-1 inh = blocks human Apaf-1 apoptosome activity; O14727; reconstituted apoptosome caspase-3 activity, DEVD-Rh110 fluorescence; inhibition, % at 20 µM; actives 0.71% (n = 330,000); active = inhibition of at least 40% at 20 µM;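 note: plate controls were DMSO wells for no effect and DEVD-CHO caspase inhibitor wells for full effect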
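Material: reconstituted apoptosome with Apaf-1, cytochrome c, caspase-9, procaspase-3, dATP / Buffer or medium: pH 7.5 Hepes buffer with CHAPS, BSA, DTT / Also added: cytochrome c with DEVD-Rh110 / Schedule: compound with Apaf-1, dATP, procaspase-3 30 min, then 50 min reaction, room temperature / Technique: rhodamine 110 fluorescence at Ex 480/Em 540 nm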
MEKK2 mut-MEK5 = signal of MEK5 binding to mutant human MEKK2 PB1 domain. percent response, % at 10 µM. actives 0.35% (n = 290,000). bead flow cytometry, Alexa488-MEK5 binding to MEKK2 mutant. AID 1530; in the data active = percent response above about 24%, passing the limit was not always enough
DSG3 Ab inh = blocks pemphigus antibody binding to human desmoglein-3; DSG3-coupled beads, scFv-anti-DSG3-GFP binding, flow cytometry; stronger effect = lower value; binding (percent of control), % at 10 µM; actives 0.48% (n = 310,000); AID 588358;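 active = binding more than 3 SD below its plate's average and above zero; inconclusive = below that plate limit but binding exactly zero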;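 note: hits lower antibody fragment binding to DSG3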
Target sequence (P32926 whole entry, looked up, the tested form may be a part): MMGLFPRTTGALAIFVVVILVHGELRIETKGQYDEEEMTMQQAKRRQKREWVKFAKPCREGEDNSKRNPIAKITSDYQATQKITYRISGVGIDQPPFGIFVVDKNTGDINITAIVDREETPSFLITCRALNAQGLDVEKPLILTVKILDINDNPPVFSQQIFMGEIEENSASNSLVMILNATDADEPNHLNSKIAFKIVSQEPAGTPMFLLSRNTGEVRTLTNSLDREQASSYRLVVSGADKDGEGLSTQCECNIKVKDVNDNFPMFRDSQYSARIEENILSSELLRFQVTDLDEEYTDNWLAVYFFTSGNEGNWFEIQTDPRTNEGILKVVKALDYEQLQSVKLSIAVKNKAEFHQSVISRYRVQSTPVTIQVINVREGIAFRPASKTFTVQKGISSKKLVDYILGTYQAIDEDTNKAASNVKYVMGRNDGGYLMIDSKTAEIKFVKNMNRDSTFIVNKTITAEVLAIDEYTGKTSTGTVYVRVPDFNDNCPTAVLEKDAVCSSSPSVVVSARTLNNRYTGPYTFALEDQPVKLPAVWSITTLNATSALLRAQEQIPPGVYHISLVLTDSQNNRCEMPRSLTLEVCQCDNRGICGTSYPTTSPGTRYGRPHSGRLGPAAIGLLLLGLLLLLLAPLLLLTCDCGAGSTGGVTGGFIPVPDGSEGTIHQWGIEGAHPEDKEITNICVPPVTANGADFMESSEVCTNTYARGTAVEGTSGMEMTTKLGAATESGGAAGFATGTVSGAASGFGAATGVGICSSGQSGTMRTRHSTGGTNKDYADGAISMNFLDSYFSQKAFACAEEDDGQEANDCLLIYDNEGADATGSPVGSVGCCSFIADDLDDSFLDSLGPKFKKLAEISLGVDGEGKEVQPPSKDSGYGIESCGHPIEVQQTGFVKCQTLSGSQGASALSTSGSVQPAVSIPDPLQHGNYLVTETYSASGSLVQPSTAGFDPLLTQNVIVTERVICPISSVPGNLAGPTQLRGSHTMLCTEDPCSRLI
MEKK3 PB1 HTS = modulators (inhibitors or enhancers) of MEK5 binding to human MEKK3 PB1 domain. Q99759. bead-based flow cytometry, Alexa488-MEK5 binding to MEKK3; actives lie on both sides; 0 = blocked by unlabeled MEK5, 100 = vehicle. binding response (% of control), % at 10 µM. actives 1.4% (n = 290,000). AID 1529;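 active = binding response more than 3 SD above or below the average of its plate-row segment, actives on both sides; inconclusive = wells at one plate position flagged as instrument error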;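 note: Alexa488 bead fluorescence after subtracting the streptavidin-only scavenger bead signal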
MEKK2wt PB1 HTS = raises or lowers MEK5 binding to wildtype human MEKK2 PB1 domain; Q9Y2U5; bead flow cytometry, Alexa488-MEK5 binding to MEKK2 WT; actives lie on both sides; binding response (% of control), % at 10 µM; actives 1.1% (n = 290,000); in the data active = binding response below about 67% or above about 130%; inconclusive = no clear call, values can overlap the other calls; inactive = in between
UBC13 inh = blocks human UBC13 polyubiquitin chain formation; AID 485273; P61088; TR-FRET; actives 0.47% (n = 330,000); inhibition, % at 20 µM; in the data active = inhibition above about 45%, passing the limit was not always enough; inconclusive = no clear call, values can overlap the other calls
MEKK2wt confirm = raises or lowers MEK5 binding to wildtype human MEKK2, retest; shares compounds with MEKK3 PB1 HTS; actives 2.4% (n = 5,900); AID 1892; bead flow cytometry, Alexa488-MEK5 binding to MEKK2 WT; actives lie on both sides; binding response (% of control), % at 10 µM; in the data active = binding response below about 16% or above about 210%; inactive = in between
MEKK2mut-MEK5 = signal of MEK5 binding to mutant human MEKK2, retest. shares compounds with MEKK3 PB1 HTS. bead flow cytometry, Alexa488-MEK5 binding to MEKK2 mutant. percent response, % at 10 µM. actives 2% (n = 5,900); in the data active = percent response mostly above about 71%, no sharp cut-off; inactive = mostly below about 38%;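 note: higher means compound restores mutant binding toward wildtype level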
MEKK3 confirm = confirmation of inhibitors of MEK5 binding to human MEKK3; actives 1.8% (n = 5,900); binding response (% of control), % at 10 µM; AID 1894; shares compounds with MEKK3 PB1 HTS; bead flow cytometry, Alexa488-MEK5 binding to MEKK3; stronger effect = lower value;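 active = binding response below 72% of control, or above a set upper limit, though filed actives all read lower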;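 note: 100% = DMSO only wells and 0% = binding blocked by excess unlabeled MEK5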
* = called active by the depositor; ? = inconclusive; / = no result given; [ ] = remark or other dose.

SMILES	Apaf-1 inh	MEKK2 mut-MEK5	DSG3 Ab inh	MEKK3 PB1 HTS	MEKK2wt PB1 HTS	UBC13 inh	MEKK2wt confirm	MEKK2mut-MEK5	MEKK3 confirm
CCCC(=O)NC(=S)NNC(=O)c1ccc([N+](=O)[O-])cc1	1	4	97	133*	100	10	95	3	99
O=C(/C(=C(\[O-])c1ccccc1)[n+]1ccc2ccccc2c1)c1ccccc1	/	4	106	128*	102	/	102	1	104
CC(C)C(C(=O)NC1CCCC1)N(CC1CCCO1)C(=O)CNS(=O)(=O)c1ccccc1 (stereo unspecified)	-2	0	/	103	100	4	/	/	/
Cc1cc(NC(=O)c2ccccc2C)ccc1NC(=O)c1ccccc1Cl	2	2	104	101	104	-10	/	/	/
COc1cccc(CN2CCN(Cc3ccc(O)cc3)CC2CCO)c1 (stereo unspecified)	-6	-18	92	46*[inhibitor]	65	-1	113	16	111
Cc1ccc2c(c1)c1c(n2CC(O)CNC(CO)(CO)CO)CCCC1 (stereo unspecified)	1	9	108	114	127	16	/	/	/
O=C(/C=C/c1ccc(Cl)cc1)NCc1cccs1	3	-2	99	97	97	-5	/	/	/
CCOc1ccc(/C(O)=C2\C(=O)C(=O)N(c3cc(C)on3)C2c2ccccc2OC)cc1 (stereo unspecified)	10	-31	109	2.0*[inhibitor]	2.0*[inhibitor]	-22	110	8	107
COc1ccccc1-n1nnnc1SCC(=O)NC1CCCCC1	12	-2	88	103	103	3	/	/	/
CNc1nc(-c2c[nH]c3ccccc23)cs1	7	2	98	94	-4.0*[inhibitor]	-3	-5.0*[inhibitor]	-5	91
CCc1ccc(-n2c(SCC(=O)NC3CCS(=O)(=O)C3)nc3ccccc3c2=O)cc1 (stereo unspecified)	1	/	/	/	/	-1	/	/	/
O=C(O)CCC1(CCC(=O)O)CCCC(CCC(=O)O)(CCC(=O)O)C1=O	/	/	93	/	/	/	/	/	/
O=C(Nc1ccc(Nc2ccccc2)cc1)c1ccc(Cl)cc1[N+](=O)[O-]	3	/	105	/	/	-1	/	/	/
Brc1ccc(-n2cnc(-c3ccccc3)c2)cc1	14	1	114	99	94	12	/	/	/
Cc1cccc(NC(=O)c2ccc(C)c(S(=O)(=O)N3CCOCC3)c2)n1	/	/	96	/	/	/	/	/	/
COc1cc(/C=C(\C#N)C(=O)c2ccc(O)c(O)c2)cc(I)c1O	2	/	104	/	/	-206	/	/	/
CC(=O)CSc1nnc(-c2ccco2)n1-c1ccccc1	3	-3	98	98	97	6	/	/	/
CCC[C@H]1CN(c2ccc(Br)cc2)C(=O)[C@@H]1CC(=O)Nc1ccccc1	/	/	103	/	/	/	/	/	/
C[C@@H]1CN(C(=O)c2cc(COc3cccc(C(F)(F)F)c3)on2)C[C@H](C)O1	20	-11	107	90	98	2	/	/	/
CC(/C=C/c1ccc2c(c1)OCO2)=N\NC(=O)c1cccc([N+](=O)[O-])c1	-25	6	84*	104	104	-13	/	/	/
O=[N+]([O-])c1ccccc1CN1CCN(c2ncccn2)CC1	-13	4	113	106	105	-5	/	/	/
c1ccc(-c2cc(-c3nnc4n3N=C(c3ccc5ccccc5c3)CS4)[nH]n2)cc1	17	-1	104	107	71*[inhibitor]	-21	75	-17	98
COc1ccc2c(c1)C(=O)OC2CC(=O)O (stereo unspecified)	-6	-15	107	9.0*[inhibitor]	14*[inhibitor]	0	105	0	105
COc1ccc(/C=N\NC(=O)CCc2c(C)n[nH]c2C)c(OC)c1OC	-11	2	89	134*	109	4	111	3	100
CCOC(=O)c1sc(NC(=O)Nc2ccc(Cl)cc2)cc1C	11	10	/	115	138*	5	-2.0*[inhibitor]	15	95
SMILES	Apaf-1 inh	MEKK2 mut-MEK5	DSG3 Ab inh	MEKK3 PB1 HTS	MEKK2wt PB1 HTS	UBC13 inh	MEKK2wt confirm	MEKK2mut-MEK5	MEKK3 confirm
CCCCC(=O)NN(C)c1nc(-c2ccccc2)nnc1C(F)(F)F	5	1	105	100	102	-7	/	/	/
COc1cc(O)c(C(CC(=O)N2CCOCC2)c2cc(OC)c(OC)c(OC)c2)c(OC)c1 (stereo unspecified)	4	3	104	126	154*	-1	97	2	101
O=C(NCCS(=O)(=O)NCc1cccnc1)c1ccccc1	2	/	92	/	/	5	/	/	/
CCC(=O)N1CC2(C)CN(C(=O)CC)CC(C)(C1)C2	1	8	103	129*	122	8	100	-3	101
COc1cc2nc(/C=C/c3ccc(N(C)C)cc3)sc2cc1SC	/	32	110	89	33*[inhibitor]	/	86	-13	93
N#C/C(=C\c1ccc[nH]1)C(=O)Nc1ccccc1[N+](=O)[O-]	10	4	102	96	94	-16	/	/	/
CN1CCN(S(=O)(=O)c2ccc(CNC(=O)c3ccccc3)s2)CC1	-2	6	119	102	109	14	/	/	/
COc1ccc(/C=C2/C(=O)N(Cc3ccccc3)N=C2C)cc1	14	3	106	128*	104	-4	98	2	93
COc1cc(C(=O)NCc2ccc(-c3nc4ccccc4s3)cc2)cc(OC)c1OC	0	0	130	136*	107	12	105	2	99
Cc1cccc(CCN(C(=O)c2csnn2)C(C(=O)NC2CCCC2)c2ccco2)c1 (stereo unspecified)	8	-4	100	101	98	-9	/	/	/
C[C@H]1NC(=O)[C@]2(C)[C@@H](c3ccccc3)[C@H]3COc4ccccc4[C@H]3N2C1=O	/	/	108	/	/	/	/	/	/
Cc1ccc(CN2C(=O)CCC2C(=O)N2CCN(c3ccccc3)CC2)cc1 (stereo unspecified)	-4	-46	102	4.0*[inhibitor]	6.0*[inhibitor]	-11	108	10	106
CC(=O)c1cccc(NCC(=O)Nc2cc(S(=O)(=O)N3CCCCC3)ccc2C)c1	0	5	113	103	107	10	/	/	/
Cc1cc2cc(CNC(=O)c3cc4ccccc4o3)ccc2n1C	12	-9	/	45*[inhibitor]	/	3	57	-19	75

Screening results as filed in PubChem BioAssay.
